Screening data from PubChem BioAssay.
Only some compounds are listed: those with a hit (about 2.9% of all), similar ones and a draw of the others.
SENP7 block: blocks the human protease SENP7; recombinant SENP7, Z-RLRGG-aminoluciferin luminescence, 40 min; inhibition, % at 5 µM; AID 434973; hit rate 1.5% among 330,000;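 active = inhibition above about 50% at the single test dose, limit read from the data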;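 note: plate controls were DMSO with enzyme for no effect and no enzyme buffer wells for full effect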
Target sequence (Q9BQF6 706-1050 limits assumed): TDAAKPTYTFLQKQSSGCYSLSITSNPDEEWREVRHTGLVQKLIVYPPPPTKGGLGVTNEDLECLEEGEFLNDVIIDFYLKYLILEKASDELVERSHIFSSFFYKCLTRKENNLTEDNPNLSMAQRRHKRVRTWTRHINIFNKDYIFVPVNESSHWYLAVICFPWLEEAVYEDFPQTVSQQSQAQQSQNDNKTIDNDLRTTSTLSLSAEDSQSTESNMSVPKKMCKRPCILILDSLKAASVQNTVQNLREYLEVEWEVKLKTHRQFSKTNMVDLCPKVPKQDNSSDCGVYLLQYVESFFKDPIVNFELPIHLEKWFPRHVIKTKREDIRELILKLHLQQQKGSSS
HSP90 refold inh: inhibitors of HSP90 luciferase refolding in rabbit reticulocyte lysate; luciferase refolding luminescence, 3 h; inhibition, % at 5.6 µM; hit rate 0.91% among 290,000; AID 1789;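 active = inhibition above the screen-wide mean plus 3 SD, computed separately per campaign, cut at about 16% in these data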;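 note: 0% = DMSO wells and 100% = 60 µM geldanamycin wells; inhibitors lower the luminescence because luciferase stays unfolded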
SENP8 block-1: inhibitors of human SENP8 protease | Q96LD8 | recombinant SENP8, Nedd8 substrate fluorescence | inhibition, % at 20 µM | hit rate 0.64% among 360,000; in the data active = inhibition mostly above about 40%, no sharp cut-off; inactive = mostly below about 27%
Target sequence (Q96LD8 whole entry, looked up): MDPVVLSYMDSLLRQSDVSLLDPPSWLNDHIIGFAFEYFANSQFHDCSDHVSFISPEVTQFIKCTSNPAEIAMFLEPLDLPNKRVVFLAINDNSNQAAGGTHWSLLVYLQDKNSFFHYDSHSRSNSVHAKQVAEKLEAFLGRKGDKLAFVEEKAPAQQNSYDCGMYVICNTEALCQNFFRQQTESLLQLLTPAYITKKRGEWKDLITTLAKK
SENP6 block: inhibitors of human SENP6 protease; Recombinant SENP6 catalytic domain, aminoluciferin luminescence; inhibition, % at 10 µM; hit rate 1.8% among 330,000;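 active = inhibition above about 50% at the single tested dose, limit read from the data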;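 note: plate controls were DMSO wells with enzyme for no effect and DMSO wells lacking enzyme for full effect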
SENP8 block-2: blocks the human protease SENP8. hit rate 1.2% among 330,000. Q96LD8. inhibition, % at 10 µM. purified SENP8, Z-RLRGG-aminoluciferin cleavage, luminescence; in the data active = inhibition above about 50%
SENP1 FRET inh: blocks the human SENP1 SUMO protease catalytic domain; Q9P0U3; recombinant SENP1 catalytic domain, CyPet-SUMO1-YPet FRET cleavage; inhibition, % at 10 µM; hit rate 0.21% among 360,000; AID 624204;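 active = inhibition at least 30% at 10 µM, raw YFP signal under a set limit, fluorescence ratio 0.5 to 1.5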;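 note: 0% = enzyme with DMSO and 100% = no enzyme wells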
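Compound: 10 µM single point, 0.5% DMSO; Test system: hSENP1 catalytic domain, recombinant; Timing: 50 min reaction at room temperature; Technique: FRET, CFP and YFP emission; Control set: no-enzyme wells low, DMSO-plus-enzyme wells high control.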
HSP90 confirm: HSP90 inhibition, confirmation assay; shares compounds with HSP90 refold inh; rabbit reticulocyte lysate, luciferase refolding luminescence, 3 h; inhibition, % at 5.9 µM; hit rate 64% among 2,300; AID 1846; in the data active = inhibition above about 18%;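 note: 0% = vehicle wells and 100% = reference inhibitor wells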
FLuc counter: counter-screen for HSP90 inhibitors: inhibitors of firefly luciferase. purified native firefly luciferase, luminescence. hit rate 48% among 2,300. shares compounds with HSP90 refold inh. AID 1847. inhibition, % at 5.9 µM;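 active = inhibition above the mean inhibition of all tested sample wells plus 3 SD, cut at about 10% in these data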;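 note: 0% = DMSO with luciferase and 100% = wells lacking luciferase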
* marks the source's active call; other numbers are inactive results; x = not tested or not shown.

SMILES	SENP7 block	HSP90 refold inh	SENP8 block-1	SENP6 block	SENP8 block-2	SENP1 FRET inh	HSP90 confirm	FLuc counter
Cc1cc(/C=N/Nc2nc(N)ncc2[N+](=O)[O-])c(C)n1-c1cccc(C(F)(F)F)c1	-15	34*	x	1	-16	x	29*	16*
COC(=O)c1ccc(-c2ccc(/C=N/NC(=O)CC3(C)OCCCO3)o2)cc1	-4	17*	-426	6	4	-2	26*	0
C=CCn1c(SCC(=O)Nc2ccc(N3CCOCC3)cc2)nc2ccccc2c1=O	-2	-2	7	2	3	1	x	x
COc1cccc(NC(=O)c2sc(NC(=O)c3ccncc3)nc2C)c1	24	79*	11	8	39	1	80*	41*
O=S(=O)(Nc1ccc2c(c1)OCCO2)c1cccc2nsnc12	7	20*	38	-17	-9	4	31*	50*
CCOC(=O)c1sc(=NC(=O)c2cccc(OC)c2)n(C)c1C	33	3	-280	-13	-4	0	x	x
CCOC(=O)c1csc(NC(=O)c2ccc3c(c2)OCCO3)n1	3	57*	-9	-2	-9	1	84*	-12
Cc1ccc2c(c1)C(=O)CCN2	-3	1	-48	-6	0	30	x	x
CCCCn1nc(C(=O)N2CCN(S(=O)(=O)c3ccccc3)CC2)c2ccccc2c1=O	12	x	3	2	3	-1	x	x
Cc1ccc(S(=O)(=O)N2CCN(C(=O)COC(=O)COc3ccc(Cl)cc3)CC2)c(C)c1	x	x	14	x	x	3	x	x
CS(=O)(=O)c1ccc2nc(NC(=O)c3ccco3)sc2c1	26	4	-236	24	23	-1	x	x
CCN1C(=O)/C(=C/C=C2/Sc3ccccc3N2CCO)SC1=S	7	0	30	21	13	13	x	x
Cc1nc(-c2nnc(-c3ccccc3)o2)c(C(F)(F)F)o1	-13	2	8	-17	-6	-1	x	x
C=CCN1C(=O)/C(=C\c2ccc(Oc3nc(N4CCOCC4)nc(N4CCOCC4)n3)c(OC)c2)SC1=S	5	39*	25	-3	-3	3	10	0
CCOC(=O)c1csc(NC(=O)c2ccc(OCC)cc2)n1	3	42*	10	-3	1	-1	75*	-14
COc1cc(/C=N/Nc2ccc(Cl)c(C(=O)O)c2)ccc1OC(=O)c1cccs1	-8	21*	-31	31	15	2	61*	-24
OC(COc1ccc(Cl)cc1)CN1CCN(c2ccccc2)CC1 (stereo not given)	3	40*	10	-4	-2	4	-2	-6
CCOC(=O)c1c(C)[nH]c(C2=NNC(=NC3CC3)SC2)c1C	-3	55*	-33	-1	-3	-4	84*	75*
Cc1cccc(/C=N/n2c(C)nnc2C)c1	-12	-4	13	-10	-11	0	x	x
COc1ccc(Cl)cc1NC(=O)NNC(=O)C(=O)Nc1ccc(F)cc1	x	x	6	x	x	-1	x	x
O=C(CN1C(=O)c2cccnc2Oc2ccc(Cl)cc21)Nc1ccccc1F	2	36*	-15	0	-5	-12	-7	-18
CN(Cc1ccccc1)C(=O)[C@@H]1CCCN1C(=O)OC(C)(C)C	x	x	27	x	x	3	x	x
O=C(Nc1ccccc1)c1cn2ccccc2n1	91*	37*	28	90*	82*	3	59*	41*
CCN(CC)CCOC(=O)c1ccc(NC(=O)/C=C/c2cccs2)cc1	0	27*	-65	0	-3	-1	6	-7
COC(=O)c1sc(NC(=S)NC(=O)c2cccc(C)c2)nc1C	3	22*	21	37	10	-2	2	-13
SMILES	SENP7 block	HSP90 refold inh	SENP8 block-1	SENP6 block	SENP8 block-2	SENP1 FRET inh	HSP90 confirm	FLuc counter
CCn1cc(S(=O)(=O)NCCc2ccc(OC)c(OC)c2)cn1	-5	-6	17	8	2	-1	x	x
C/C(CC(C)C)=N/Nc1ccc([N+](=O)[O-])cc1[N+](=O)[O-]	-2	1	34	-26	0	3	x	x
COC(=O)c1ccc(Cn2nc(C)cc2C)cc1	4	24*	5	-9	-8	1	8	-9
CCN(Cc1ccncc1)C(=O)c1ccccc1NS(=O)(=O)c1ccc(Br)cc1	-8	21*	6	-14	-9	0	-6	-11
COc1ccc(S(=O)(=O)Nc2ccccc2C(=O)N2CCOCC2)cc1Cl	-6	-2	6	5	-7	1	x	x
O=CN(/C=C1\Sc2ccccc2C1=O)Cc1ccccc1	1	34*	-68	13	3	-122	0	-12
O=C(Nc1ccccc1)C1=C[C@@H](C2CCCCC2)C[C@@H](OCCCCO)O1	3	26*	6	-12	-1	1	35*	28*
CCOC(=O)C1(C)CCN1C(=O)/C=C/c1ccccc1 (stereo not given)	x	x	11	x	x	0	x	x
CCCCNC(=S)N1CCN(CC)CC1	-6	53*	19	15	11	-3	0	-3
CC1(C)NC(=O)N(CCOc2cccc(Cl)c2Cl)C1=O	7	18*	17	14	4	1	-9	-9
COc1ccc(OCC(=O)N/N=C2\CCCCc3ccccc32)cc1	-11	-3	3	-17	-7	2	x	x
CCOC(=O)c1csc(NC(=O)c2ccc(S(=O)(=O)N(C)C)cc2)n1	1	25*	8	-26	-6	2	37*	-7
CCCCOc1cccc(C(=O)N(Cc2ccccc2)C2CCS(=O)(=O)C2)c1 (stereo not given)	-1	1	13	-15	3	1	x	x
O=C(/C=C/c1ccccc1)Nc1cc(NC(=O)/C=C/c2ccccc2)cc(C(=O)O)c1	5	32*	11	-3	5	2	41*	9.6*
Cc1ccc2oc(=O)c(/C=C(\O)c3ccco3)nc2c1	-1	37*	14	-16	-12	0	37*	-23
COc1ccc(N(C)S(=O)(=O)c2cccc(C(=O)N(C)Cc3ccc(C)o3)c2)cc1	0	0	1	-12	-2	2	x	x
Cc1ccc(NC(=O)C2COc3ccccc3O2)cc1 (stereo not given)	-22	3	18	0	0	2	x	x
Cc1ccc(-c2c[n+](CC(=O)Nc3nc(-c4ccc(F)cc4)cs3)c3n2CCC3)cc1	2	26*	29	-39	-9	2	19*	-3
